Results gathered from unrelated publications.
Target: Serine/threonine-protein kinase WNK2 (WNK2, Homo sapiens, UniProt Q9Y3S1)

CC1CCCN1c1nccc(-c2cnn3ncccc23)n1 (stereo not drawn) — remaining binding (binding; 1 µM): 100%
O=C(NCC1CCOCC1)c1n[nH]cc1NC(=O)c1c(F)cccc1F — remaining binding (binding, competition with immobilised ligand; 1 µM): 81%
CN(C)c1nccc(-c2cnn3ncccc23)n1 — remaining binding (binding; 1 µM): 37%
O=C(c1ccc(Nc2ncc(Cl)c(-c3cc4ccccc4s3)n2)cc1)N1CCC(N2CCCC2)CC1 — remaining binding (binding, competition with immobilised ligand; 1 µM): 83%
Cc1nc(Cc2cccc(C(F)(F)F)c2)sc1-c1ccc(C(N)=O)nc1 — remaining binding (cell-free assay, competition with immobilised ligand; 1 µM): 100%
c1cnn2ncc(-c3ccnc(N4CCC45COC5)n3)c2c1 — remaining binding (binding; 1 µM): 78%
CCS(=O)(=O)c1cc2cc(C[C@@](O)(CC(C)(C)c3ccc(F)cc3C(N)=O)C(F)(F)F)[nH]c2cn1 — remaining binding (cell-free assay, competition with immobilised ligand; 1 µM): 46%
C[C@@H](c1ccc(-n2cnc3c(N)ncnc32)cc1)N1CCc2nn(C)c(Cc3ccccc3)c2C1=O — remaining binding (binding, competition with immobilised ligand; 0.1 µM): 65%
O=C(NCCCN1CCOCC1)c1ccc(Nc2nccc(-c3cc4ccccc4s3)n2)cc1 — remaining binding (binding, competition with immobilised ligand; 1 µM): 60%
C[C@H]1CCN(c2nccc(-c3cnn4ncccc34)n2)C1 — remaining binding (binding; 1 µM): 98%
CC1=C(C#N)[C@@H](c2ccc3[nH]nc(C)c3c2)C(C#N)=C(c2ccc(Cl)cc2)N1 — remaining binding (cell-free assay, competition with immobilised ligand; 1 µM): 100%
N[C@H]1CCN(c2nccc(-c3cnn4ncccc34)n2)C1 — remaining binding (binding; 1 µM): 100%
CNC(=O)[C@@H]1CC[C@@H](n2c(-c3ccc4cnccc4c3)nc3ccc(C(=O)NCc4cccc(C(N)=O)c4)cc32)C1 — remaining binding (binding, competition with immobilised ligand; 1 µM): 100%
CCc1ccccc1C(=O)Nc1n[nH]c2c(C)c(F)c(C3C(C#N)=C(C)N(C)C(C)=C3C#N)cc12 — remaining binding (cell-free assay, competition with immobilised ligand; 1 µM): 100%
Cc1cnc(Nc2ccc(C(=O)N3CCC(N4CCCC4)CC3)cc2)nc1-c1cc2ccccc2s1 — remaining binding (binding, competition with immobilised ligand; 1 µM): 69%
C[C@@H](c1cccc(C#N)c1)n1cc(Cl)cc(C(N)=O)c1=N — remaining binding (cell-free assay, competition with immobilised ligand; 1 µM): 67%
CN(C)c1ncc(F)c(-c2cnn3ncccc23)n1 — remaining binding (binding; 1 µM): 82%
CC(C)(O)c1cncc(-c2nc3ccc(F)cc3n2C2CC2)c1 — remaining binding (cell-free assay, competition with immobilised ligand; 1 µM): 100%
COc1ncc2cc3ccccc3nc2c1C#N — remaining binding (cell-free assay, competition with immobilised ligand; 5 µM): 100%
COc1cnc(Nc2cccc(S(N)(=O)=O)c2)nc1N1CCN(c2ccccc2)C(=O)C1 — remaining binding (binding, competition with immobilised ligand; 1 µM): 100%
c1cncc(-c2cccc(Nc3nccc(NC4CCCCC4)n3)c2)c1 — remaining binding (binding, competition with immobilised ligand; 10 µM): 100%
